Test results as given in ChEMBL document CHEMBL4011650, “3-Hydroxy-1H-quinazoline-2,4-dione as a New Scaffold To Develop Potent and Selective Inhibitors of the Tumor-Associated Carbonic Anhydrases IX and XII” (J Med Chem, 2017).
The source made the active and inactive calls. No cut-off for these calls is given here.

What was measured:
Carbonic anhydrase 9 = Carbonic anhydrase 9 (Homo sapiens, UniProt Q16790)
Carbonic anhydrase 1 = Carbonic anhydrase 1 (Homo sapiens, UniProt P00915); experiment: Inhibition of recombinant human carbonic anhydrase 1 preincubated for 15 mins prior to testing by phenol red based stopped-flow CO2 hydration assay
Carbonic anhydrase 2 = Carbonic anhydrase 2 (Homo sapiens, UniProt P00918); experiment: Inhibition of recombinant human carbonic anhydrase 2 preincubated for 15 mins prior to testing by phenol red based stopped-flow CO2 hydration assay
[1] = Antiproliferative activity against human HT-29 cells assessed as cell viability at 30 uM after 48 hrs under normoxic conditions by MTT assay relative to control; format: cell-based; conditions: read-out: Activity
Method in brief: (§1)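 HT-29 cells in high-glucose DMEM with 20% FBS were seeded at 1·10^4/well and treated 24 h later. Incubation was under normoxia (20% O2, air with 5% CO2) at 37 °C for 16, 48 or 72 h. Viability was read by MTT reduction (1 mg/ml, 30 min), with formazan in DMSO read at 550 nm, relative to untreated control set at 100%. Quadruplicates on at least three cell batches.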

[2] = Antiproliferative activity against human HT-29 cells assessed as cell viability at 100 uM after 48 hrs under normoxic conditions by MTT assay relative to control; format: cell-based; conditions: read-out: Activity
Method in brief: as §1

[3] = Antiproliferative activity against human HT-29 cells assessed as cell viability at 300 uM after 48 hrs under normoxic conditions by MTT assay relative to control; format: cell-based; conditions: read-out: Activity
Method in brief: as §1

HT-29 [4] = experiment: Antiproliferative activity against human HT-29 cells assessed as cell viability at 30 uM after 48 hrs under hypoxic conditions by MTT assay relative to control; format: functional; conditions: HT-29, 48 h, read-out: Activity
Method in brief: (§2)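 HT-29 cells were grown in high-glucose DMEM with 20% FBS, seeded at 1·10^4/well and dosed 24 h later. Incubation was in a hypoxic chamber (0.1% O2, 5% CO2, balance N2) for 16, 48 or 72 h. Cells were washed, given MTT 1 mg/ml for 30 min at 37 °C, and formazan was dissolved in DMSO and read at 550 nm. Viability is % of untreated control, mean ± S.E.M.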

HT-29 [5] = experiment: Antiproliferative activity against human HT-29 cells assessed as cell viability at 100 uM after 48 hrs under hypoxic conditions by MTT assay relative to control; format: functional; conditions: HT-29, 48 h, read-out: Activity
Method in brief: as §2

HT-29 [6] = experiment: Antiproliferative activity against human HT-29 cells assessed as cell viability at 300 uM after 48 hrs under hypoxic conditions by MTT assay relative to control; format: functional; conditions: HT-29, 48 h, read-out: Activity
Method in brief: as §2

[7] = Antiproliferative activity against human HT-29 cells assessed as cell viability at 30 uM after 72 hrs under normoxic conditions by MTT assay relative to control; format: cell-based; conditions: read-out: Activity
Method in brief: as §1

[8] = Antiproliferative activity against human HT-29 cells assessed as cell viability at 100 uM after 72 hrs under normoxic conditions by MTT assay relative to control; format: cell-based; conditions: read-out: Activity
Method in brief: as §1

[9] = Antiproliferative activity against human HT-29 cells assessed as cell viability at 300 uM after 72 hrs under normoxic conditions by MTT assay relative to control; format: cell-based; conditions: read-out: Activity
Method in brief: as §1

HT-29 [10] = experiment: Antiproliferative activity against human HT-29 cells assessed as cell viability at 30 uM after 72 hrs under hypoxic conditions by MTT assay relative to control; format: functional; conditions: HT-29, 72 h, read-out: Activity
Method in brief: as §2

HT-29 [11] = experiment: Antiproliferative activity against human HT-29 cells assessed as cell viability at 100 uM after 72 hrs under hypoxic conditions by MTT assay relative to control; format: functional; conditions: HT-29, 72 h, read-out: Activity
Method in brief: as §2

HT-29 [12] = experiment: Antiproliferative activity against human HT-29 cells assessed as cell viability at 300 uM after 72 hrs under hypoxic conditions by MTT assay relative to control; format: functional; conditions: HT-29, 72 h, read-out: Activity
Method in brief: as §2

HT-29 [13] = experiment: Antiproliferative activity against human HT-29 cells assessed as reduction in cell viability at 30 to 300 uM after 16 hrs under hypoxic conditions by MTT assay relative to control; format: functional, cell-based
Method in brief: as §2

HT-29 [14] = experiment: Antiproliferative activity against human HT-29 cells assessed as reduction in cell viability at 30 to 300 uM after 16 hrs under normoxic conditions by MTT assay relative to control; format: cell-based; conditions: ht-29, 16 h
Method in brief: as §1

Sequence of Carbonic anhydrase 1 (P00915 whole entry): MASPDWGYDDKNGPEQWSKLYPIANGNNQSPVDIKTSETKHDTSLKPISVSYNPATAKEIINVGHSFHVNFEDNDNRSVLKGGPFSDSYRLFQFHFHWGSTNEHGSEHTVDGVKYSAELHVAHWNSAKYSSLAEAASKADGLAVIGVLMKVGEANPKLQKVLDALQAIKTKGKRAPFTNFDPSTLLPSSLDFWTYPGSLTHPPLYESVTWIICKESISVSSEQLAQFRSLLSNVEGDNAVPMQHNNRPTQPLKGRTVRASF

SMILES | Ki (Carbonic anhydrase 9) | Ki (Carbonic anhydrase 1) | Ki (Carbonic anhydrase 2) | viability at 48 h, 30 µM [1] | viability at 48 h, 100 µM [2] | viability at 48 h, 300 µM [3] | viability at 30 µM (HT-29 [4]) | viability at 100 µM (HT-29 [5]) | viability at 300 µM (HT-29 [6]) | viability at 72 h, 30 µM [7] | viability at 72 h, 100 µM [8] | viability at 72 h, 300 µM [9] | viability at 30 µM (HT-29 [10]) | viability at 100 µM (HT-29 [11]) | viability at 300 µM (HT-29 [12]) | Activity (HT-29 [13]) | Activity (HT-29 [14])
O=C(O)c1ccccc1C(=O)Nc1cc2c(=O)n(O)c(=O)[nH]c2cc1Cl | 0.0081 µM | > 10 µM | > 10 µM |  |  |  |  |  |  |  |  |  |  |  |  |  | 
O=C(NCc1ccccc1)Nc1ccc2[nH]c(=O)n(O)c(=O)c2c1 | 0.0267 µM | > 10 µM | > 10 µM | 57.4% | 56.9% | 85.6% | 50.6% | 46% | 78.2% | 32.4% | 51.7% | 61.3% | 33.4% | 40.2% | 59.9% | Active | Toxic
O=c1[nH]c2cc(C(F)(F)F)c(-n3cnnc3)cc2c(=O)n1O |  | > 10 µM | > 10 µM |  |  |  |  |  |  |  |  |  |  |  |  |  | 
O=C(O)c1ccccc1C(=O)Nc1ccc2[nH]c(=O)n(O)c(=O)c2c1 | 0.0625 µM | > 10 µM | > 10 µM |  |  |  |  |  |  |  |  |  |  |  |  |  | 
O=c1[nH]c2cc(Cl)c(-n3cnnc3)cc2c(=O)n1O | 0.0333 µM | > 10 µM | > 10 µM |  |  |  |  |  |  |  |  |  |  |  |  |  | 
CC(=O)Nc1nnc(S(N)(=O)=O)s1 [ACETAZOLAMIDE] |  |  |  | 96.8% | 101% | 101% | 108% | 102% | 85.7% | 97.6% | 95.8% | 93.2% | 107% | 111% | 84.1% |  | 
Nc1cc2c(=O)n(O)c(=O)[nH]c2cc1Cl | 0.0431 µM | > 10 µM | > 10 µM |  |  |  |  |  |  |  |  |  |  |  |  |  | 
O=C(O)CCC(=O)Nc1ccc2[nH]c(=O)n(O)c(=O)c2c1 | 0.0648 µM | > 10 µM | > 10 µM |  |  |  |  |  |  |  |  |  |  |  |  |  | 
O=c1[nH]c2ccccc2c(=O)n1O | 0.48 µM | > 10 µM | > 10 µM |  |  |  |  |  |  |  |  |  |  |  |  |  | 
O=c1[nH]c2cc(Cl)c([N+](=O)[O-])cc2c(=O)n1O |  | > 10 µM | > 10 µM | 58.2% | 72.5% | 77.6% | 45.7% | 64.6% | 70.8% | 36.8% | 61.2% | 70.3% | 41.6% | 55.9% | 63.5% |  | 
O=c1[nH]c2cc(Cl)ccc2c(=O)n1O | 0.0697 µM | > 10 µM | > 10 µM |  |  |  |  |  |  |  |  |  |  |  |  |  | 
O=C(Nc1ccccc1)Nc1cc2c(=O)n(O)c(=O)[nH]c2cc1Cl | 0.0428 µM | > 10 µM | > 10 µM |  |  |  |  |  |  |  |  |  |  |  |  |  | 
O=c1[nH]c2cc(Cl)c(-n3cccc3)cc2c(=O)n1O | 0.0083 µM | > 10 µM | > 10 µM |  |  |  |  |  |  |  |  |  |  |  |  |  | 
O=c1[nH]c2cc(Cl)c(-n3ccnc3)cc2c(=O)n1O | 0.0749 µM | > 10 µM | > 10 µM |  |  |  |  |  |  |  |  |  |  |  |  |  | 
O=C(NCc1ccccc1)Nc1cc2c(=O)n(O)c(=O)[nH]c2cc1Cl | 0.0069 µM | > 10 µM | > 10 µM |  |  |  |  |  |  |  |  |  |  |  |  |  | 
O=c1[nH]c2ccc(Cl)cc2c(=O)n1O | 0.0482 µM | > 10 µM | > 10 µM |  |  |  |  |  |  |  |  |  |  |  |  |  | 
O=C(O)CCC(=O)Nc1cc2c(=O)n(O)c(=O)[nH]c2cc1Cl | 0.007 µM | > 10 µM | > 10 µM |  |  |  |  |  |  |  |  |  |  |  |  |  | 
O=c1[nH]c2cc(C(F)(F)F)ccc2c(=O)n1O | 0.0082 µM | > 10 µM | > 10 µM |  |  |  |  |  |  |  |  |  |  |  |  |  | 
O=C1C=CCN1c1cc2c(=O)n(O)c(=O)[nH]c2cc1Cl | 0.0083 µM | > 10 µM | > 10 µM | 48.5% | 56.2% | 106% | 50.6% | 60.1% | 88.9% | 36.4% | 57.3% | 68.3% | 20.6% | 45.7% | 65.2% |  | 
O=c1[nH]c2cc(Cl)cc(Cl)c2c(=O)n1O | 0.0077 µM | > 10 µM | > 10 µM | 92.6% | 93.8% | 91% | 101% | 102% | 104% | 94.2% | 95.9% | 94.9% | 93% | 87% | 78.9% |  | 

Continued, in another order:

Ki (Carbonic anhydrase 9) | Ki (Carbonic anhydrase 1) | Ki (Carbonic anhydrase 2) | SMILES | viability at 48 h, 30 µM [1] | viability at 48 h, 100 µM [2] | viability at 48 h, 300 µM [3] | viability at 30 µM (HT-29 [4]) | viability at 100 µM (HT-29 [5]) | viability at 300 µM (HT-29 [6]) | viability at 72 h, 30 µM [7] | viability at 72 h, 100 µM [8] | viability at 72 h, 300 µM [9] | viability at 30 µM (HT-29 [10]) | viability at 100 µM (HT-29 [11]) | viability at 300 µM (HT-29 [12]) | Activity (HT-29 [13]) | Activity (HT-29 [14])
0.273 µM | > 10 µM | > 10 µM | Nc1ccc2[nH]c(=O)n(O)c(=O)c2c1 |  |  |  |  |  |  |  |  |  |  |  |  |  | 
0.0097 µM | > 10 µM | > 10 µM | O=c1[nH]c2cc(C(F)(F)F)c([N+](=O)[O-])cc2c(=O)n1O | 53.9% | 57.7% | 45.1% | 45.2% | 46.8% | 50.2% | 41.5% | 45.3% | 49.7% | 38.6% | 38.2% | 40.3% |  | 
0.0079 µM | > 10 µM | > 10 µM | O=C(O)c1ccc(C(=O)Nc2cc3c(=O)n(O)c(=O)[nH]c3cc2Cl)cc1 |  |  |  |  |  |  |  |  |  |  |  |  |  | 
0.0695 µM | > 10 µM | > 10 µM | O=c1[nH]c2ccc(-n3cnnc3)cc2c(=O)n1O |  |  |  |  |  |  |  |  |  |  |  |  |  | 
0.0046 µM | > 10 µM | > 10 µM | O=c1[nH]c2ccc([N+](=O)[O-])cc2c(=O)n1O | 101% | 95.5% | 95.1% | 98.8% | 99.5% | 96.7% | 95.6% | 94.1% | 94.3% | 94.7% | 93.7% | 87.3% |  | 
0.0082 µM | > 10 µM | > 10 µM | O=c1[nH]c2cc(Cl)c(Cl)cc2c(=O)n1O | 93.4% | 91% | 9.44% | 106% | 76% | 14.8% | 107% | 73.5% | 20.6% | 93.3% | 78.1% | 24.5% |  | 
0.208 µM | > 10 µM | > 10 µM | COn1c(=O)[nH]c2cc(Cl)ccc2c1=O |  |  |  |  |  |  |  |  |  |  |  |  |  | 
0.301 µM | > 10 µM | > 10 µM | O=C(Nc1ccccc1)Nc1ccc2[nH]c(=O)n(O)c(=O)c2c1 |  |  |  |  |  |  |  |  |  |  |  |  |  | 
0.0588 µM | > 10 µM | > 10 µM | O=C(Nc1cc2c(=O)n(O)c(=O)[nH]c2cc1Cl)c1ccccc1 |  |  |  |  |  |  |  |  |  |  |  |  |  | 
0.018 µM | > 10 µM | > 10 µM | O=C(O)COn1c(=O)[nH]c2cc(Cl)c([N+](=O)[O-])cc2c1=O |  |  |  |  |  |  |  |  |  |  |  |  |  | 
